# Compound activity: PubChem BioAssay, several laboratories
# T cruzi repl – inhibitors of intracellular T. cruzi growth, primary screen, luminescence, NIH3T3 host cells. T. cruzi beta-gal in NIH3T3, 90 h. inhibition, % (test concentration not listed). 1.4% of 300,000 active. AID 1885, 2009;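 active = mean inhibition across valid replicates above about 55%, limit read from the data; inconclusive = mean below that limit but half or more replicates reach it; inactive = mean below it, under half of replicates reach it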;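 note: signal also drops with host cell toxicity which is not excluded here; 0% = plate median of DMSO wells and 100% = zero luminescence signal; higher percent means less beta-gal luminescence so fewer parasites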
#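 System – NIH/3T3 host cells with β-galactosidase reporter T. cruzi · Doses – single 50 nL compound addition per well in DMSO · Reagent – 5000 T. cruzi trypomastigotes/well · Medium – Low-serum DMEM with 2% FBS · Timing – ≥90 h infection period, 3 h prior cell attachment · Evaluation – parasite load inhibition, % · Technique – GalScreen luminescence, 60 min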
# NALP3 yeast inh – NALP3 inflammasome inhibitors in reconstituted yeast, primary screen, luminescence, uHTS; AID 2825, 2010; 0.39% of 330,000 active; inhibition, % at 10 µM; Yeast reconstituted NLRP3/ASC/caspase-1, beta-gal luminescence, 24 h;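 active = inhibition of 50% or more; inactive = inhibition below 50%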;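 note: plate controls were induced DMSO wells for no effect and uninduced yeast grown without galactose for full effect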
# Calb FLC – C. albicans growth inhibition with fluconazole, primary screen, CaCi-2 strain, Alamar Blue fluorescence | C. albicans CaCi-2 + fluconazole, 48 h | growth inhibition, % (concentration not given with the values) | 0.57% of 300,000 active | AID 1979, 2009;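 active = growth inhibition above about 58% in most replicates, limit read from the data, passing the limit was not always enough; inconclusive = exactly half the replicates above a set limit; inactive = most replicates below a set limit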;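 note: all wells also contain fluconazole at 8 µg/ml as a sub-toxic cotreatment; 0% = median of DMSO wells and 100% = median of geldanamycin control wells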
# CSC inhib – cancer stem cell viability inhibitors, primary screen, luminescence; cancer stem cell-like cells viability; inhibition, % at 7.5 µM; 1.1% of 300,000 active; AID 2717, 2010; in the data active = inhibition above about 75%; inconclusive = no clear call, values can overlap the other calls; tested in HMLE shEcad cells
# Beta apoptosis – inhibitors of cytokine-induced beta cell apoptosis, primary screen, luminescence | INS-1E cytokine-induced death, ATP luminescence, 48 h; percent of positive-control rescue, neutral wells zero | protection from apoptosis, % (test concentration not listed) | 0.8% of 300,000 active;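 active = Every replicate reaches about 75%, or at least half do and their mean reaches it too, limit read from the data; inconclusive = At least half of replicates reach the limit but their mean does not; inactive = Under half of replicates reach the limit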;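 note: 0% = cytokine-treated negative control wells and 100% = positive control rescue; higher means more ATP so stronger rescue from cytokine killing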
# Mdm2 MdmX PPI – inhibitors of human Mdm2-MdmX association, primary screen, cell-based, luminescence, split luciferase, SaOS-2, uHTS; Protein Mdm4 (Homo sapiens) + E3 ubiquitin-protein ligase Mdm2 (Homo sapiens), …; SaOS-2 split-luciferase Mdm2/MdmX complementation; 3% of 330,000 active; inhibition, % at 8 µM;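 active = inhibition of at least 50% at 8 µM in the primary screen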
# Mdm2-MdmX conf – Mdm2-MdmX complex disruptors, retested hits, confirmation, luminescence, single concentration. 55% of 10,000 active. shares compounds with Mdm2 MdmX PPI. Mdm2-MdmX binding, luminescent assay. inhibition, % at 8 µM; in the data active = inhibition above about 40%
# Full FLuc ctr – full-length luciferase signal inhibition, confirmation, counter-screen for Mdm2/MdmX interaction inhibitor project, cell-based, single concentration, SaOS-2 | inhibition, % at 8 µM | shares compounds with Mdm2 MdmX PPI | 77% of 6,200 active | SaOS-2 full-length luciferase counterscreen, luminescence;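 active = mean inhibition at 8 µM reaching about 37%, which flags the compound as non-specific, limit read from the data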;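 note: p53-null SaOS-2 cells with luciferase driven by a doxycycline-inducible promoter; compound on cells about two nights before reading with doxycycline added after day one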
# * = called active by the depositor; ? = inconclusive; nt = not tested or not shown. Shown are actives, neighbours in structure and some others; about 5.3% of the full set was active somewhere.
SMILES,T cruzi repl,NALP3 yeast inh,Calb FLC,CSC inhib,Beta apoptosis,Mdm2 MdmX PPI,Mdm2-MdmX conf,Full FLuc ctr
COc1ccc(-c2nc(-c3ccccn3)no2)cc1,12,11,nt,88*,89*,89*,91*,54*
CSc1c(CC(=O)Nc2ccccc2)n(C)c2ccccc12,8,33,0,19,nt,50*,-35,nt
Cc1cc(Nc2nc3ccccc3nc2Cl)n(-c2ccccc2)n1,10,6,2,nt,-14,64*,59*,41*
COc1ccc(-c2nn(-c3ccccc3)cc2C(=O)NC2CCCCC2C)cc1 (stereo not given),6,18,0,-10,41,74*,29,nt
C=CCN1C(=O)c2ccc(C(=O)N3CCN(c4ccccc4OC)CC3)cc2C1=O,-5,19,-6,2,-4,3,nt,nt
CCOC(=O)c1cc(-c2ccc(OC)cc2OC)nn1-c1ccc(C(=O)O)cc1,-1,-8,35,-5,-4,8,nt,nt
Cc1ccc(C(=O)OCCN(C)Cc2ccccc2)cc1,-8,11,?,-1,-7,22,nt,nt
CC(=O)c1ccc(-c2ccc([C@H]3[C@H]4C=CC[C@@H](C)[C@@H]4C(=O)N3Cc3ccccc3)c(F)c2)cc1,46,12,-6,75*,9,56*,11,nt
CCN1CCN(C(=O)c2cc3c(=O)n(C)c4ccccc4c3n2C)CC1,2,10,13,-3,0,11,nt,nt
CCC(Oc1ccccc1)C(=O)Nc1ccccc1N1CCCCC1 (stereo not given),27,13,6,24,1,37,nt,nt
CC1CN(S(=O)(=O)c2ccc(C(=O)Nc3nnc(-c4ccc5c(c4)CCCC5)o3)cc2)CC(C)O1 (stereo not given),61*,-3,3,19,42,67*,32,59*
O=C(CSc1ccc2nnc(-c3ccncc3)n2n1)Nc1ccc2c(c1)OCO2,5,6,4,7,-2,21,nt,nt
COc1ccc(CCNC(=O)COC(=O)C2COc3ccccc3O2)cc1 (stereo not given),nt,1,nt,nt,2,-13,nt,nt
O=C(N/N=C/c1cc([N+](=O)[O-])ccc1N1CCNCC1)c1ccc([N+](=O)[O-])cc1,-5,22,11,-18,0,101*,41*,32
CSc1c(CC(=O)Nc2ccc(F)cc2)n(Cc2ccccc2)c2ccccc12,30,10,1,1,4,86*,18,nt
Cc1ccc(/C=C2\SC(=S)N(CCC(=O)NNC(=O)c3ccccc3O)C2=O)cc1,-6,2,-7,-5,nt,53*,17,nt
Cc1ccc(S(=O)(=O)N(C(=O)c2ccco2)c2cc3sc(=O)oc3c3ccccc23)cc1,-5,-14,14,46,53,16,nt,nt
COc1ccc(C2C(C(=O)Nc3ccccc3)=C(C)Nc3nc(CCCO)nn32)cc1 (stereo not given),-4,6,-6,-2,-3,-33,nt,nt
CCOC(=O)c1c(C)[nH]c(C(=O)OCC(=O)NCc2ccc(F)cc2)c1C,nt,22,nt,nt,4,78*,13,nt
COc1cccc(-c2nnc(NC(=O)c3ccc(S(=O)(=O)N4CCOCC4)cc3)o2)c1,-97,2,-6,-9,43,28,nt,nt
CCc1ccc(Nc2n[n+](-c3ccccc3)c(/C=C/c3ccccc3)s2)cc1,36,15,-6,13,12,52*,-31,nt
O=C(Nc1ccccc1N1CCCC1)c1ccccc1F,-25,-5,-9,-3,nt,-1,nt,nt
CCN(CC)CCNC(=O)CCc1c(C)nc2c(c(C)nn2-c2ccc(C)c(C)c2)c1C,9,20,1,9,13,58*,44*,48*
CCCCCCCCCCOC(=O)Cn1c(COc2ccccc2OC)[n+](C)c2ccccc21,50,25,-12,93*,107*,100*,89*,16
CCCN(CC(=O)Nc1ccc(Cl)cc1Cl)C(=O)CC(NC(C)=O)c1ccccc1 (stereo not given),2,-3,9,-12,0,17,nt,nt
SMILES,T cruzi repl,NALP3 yeast inh,Calb FLC,CSC inhib,Beta apoptosis,Mdm2 MdmX PPI,Mdm2-MdmX conf,Full FLuc ctr
C/C(N)=C(/C#N)C(=O)COC(=O)c1cc(C)n(-c2ccc(F)cc2)c1C,-3,0,0,38,5,80*,33,nt
COc1cccc2cc(S(=O)(=O)c3ccccc3)c(=Nc3ccc4c(c3)OCCO4)oc12,21,7,2,27,0,-5,nt,nt
COc1ccc(C(C(=O)NC2CCCC2)N(C(=O)c2ccoc2C)c2ccc(C)cc2)cc1 (stereo not given),6,7,3,3,-2,24,nt,nt
CCOc1cc(C)c(S(=O)(=O)Nc2ccc(Cl)cn2)cc1C,4,10,14,4,nt,11,nt,nt
CCC(C)NC(=O)c1ccccc1C(=O)NC(C)CC (stereo not given),5,16,-24,5,-3,8,nt,nt
CNC[C@@H](C)NC[C@@H](Cc1ccccc1)NCCc1ccccc1,-30,9,-9,27,4,69*,36,nt
COc1cc(/C=c2\sc3n(c2=O)CCCN=3)ccc1O,6,30,-1,8,-1,-43,nt,nt
C=C(C)COc1ccc(-c2[nH]ncc2-c2ccc(OC)c(OC)c2)c(O)c1,-1,-2,-7,92*,24,66*,60*,56*
CCc1cccc2c(C(=O)CN3C(=O)NC4(CCc5ccccc54)C3=O)c[nH]c12 (stereo not given),32,2,-10,-6,nt,7,nt,nt
COc1ccc(NC(=O)CSc2nnc(-c3cccnc3)n2C)cc1,-1,12,7,-6,-1,-3,nt,nt
COC(=O)[C@@H](NC(=O)Nc1ccccc1F)C(C)C,-12,4,-21,-13,-2,11,nt,nt
Cc1ccc(NC(=O)C2CCN(S(=O)(=O)c3cc([N+](=O)[O-])ccc3Cl)CC2)nc1,nt,-2,nt,25,4,71*,56*,42*
COc1ccc(NC(=O)c2cccc(NC(=O)c3ccccc3)c2)cc1,-1,23,12,8,5,-11,nt,nt
CC(Oc1ccccc1)C(=O)Nc1nc(-c2ccccn2)cs1 (stereo not given),nt,30,nt,nt,nt,74*,75*,43*
